The list is not random: actives were taken first. Their share in the collection is about 6.4%.
E coli WT exp – growth inhibitors of wild-type E. coli, primary screen, strain BW25113, expanded library, OD600. OD600 absorbance. growth inhibition, % at 100 µM. actives 0.15% (n = 98,000). AID 710, 2007;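 active means growth inhibition above about 50% at one test dose, limit read from the data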;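 further: growth measured after 20 h incubation at 37 °C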
Lung fibro prol – antiproliferative effect on LL 47 fibroblasts – human, LL 47 cells, CellTiter-Glo luminescence, primary screen; LL 47 human lung fibroblast viability, ATP luminescence; active compounds read low; viability, % at 10 µM; actives 1.1% (n = 85,000); AID 719, 2007;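 active means viability at or below 50% in the single dose screen; inactive means viability above 50%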;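 further: compound exposure lasted 72 h before the ATP readout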
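material = human LL 47 lung fibroblast cells | dosing = compounds added from tenfold dosing solution, 0.1% DMSO final | timing = overnight cell rest, 72 h compound treatment at 37 °C | measured by = CellTiter-Glo luminescence measuring cellular ATP | evaluation = % viability versus median cells-only luminescence | control set = cell-only wells, no compound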
HUVEC prolif 384 – inhibitors of HUVEC proliferation, primary screen, cell-based, 384-well; actives 1.1% (n = 86,000); CellTiter-Glo luminescence, 72 h; active compounds read low; viability, % at 10 µM (by protocol);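 active means viability at or below 30%; inactive means viability above 30%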
Ecoli tolC – growth inhibitors of E. coli tolC mutant, primary screen, strain BW25113 ΔtolC::kan, 384-well | actives 2.2% (n = 65,000) | AID 573, 2007 | OD615 | growth inhibition, % at 10 µM (by protocol);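 active means growth inhibition at or above a cutoff equal to the mean over every tested compound plus 3 SD, cut at about 60% in these data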;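 further: growth measured after 20 h incubation at 37 °C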
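Test system – E. coli BW25113 ΔtolC::kan, tolC deletion mutant strain · Detection – OD at 615 nm · Buffer or medium – LB with kanamycin 50 µg/mL · Times – 20 h compound exposure of bacteria at 37 °C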
H69AR growth 86K – proliferation blockers of H69AR lung cancer cells, primary screen, cell-based, human, 86K library; H69AR lung tumor viability, ATP luminescence, 72 h; active compounds read low; viability, % at 10 µM; actives 6% (n = 85,000); AID 598, 2007;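 active means viability at or below 40%; inactive means viability above 40%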;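 further: multidrug resistant small cell line overexpressing MRP-1 efflux transporter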
Jurkat tox 60K – cytotoxicity toward Jurkat T cells, primary screen, cytotoxicity control, cell-based, Jurkat E6.1, 60K MLSMR library | Jurkat E6.1 viability, ATP luminescence, 48 h | inhibition, % at 4 µM | actives 1.2% (n = 56,000);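 active means inhibition above the mean inhibition of all tested compounds plus 3 SD, cut at about 28% in these data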
Numbers stand for hits; – = inactive; · = no result given.

SMILES | E coli WT exp | Lung fibro prol | HUVEC prolif 384 | Ecoli tolC | H69AR growth 86K | Jurkat tox 60K
CCOC(=O)N1CCN(CC(=O)Nc2c(C(=O)OC)[nH]c3ccc(Cl)cc23)CC1 | – | – | – | 86 | – | 31
CSc1cc(-c2ccc(Cl)cc2)n(Cc2ccccc2)c(=O)c1C#N | – | 27 | 8.8 | · | 5.4 | ·
COc1cc(/C=C2\OC(=O)c3c(OC)cccc32)ccc1O | – | · | · | · | · | ·
O=C(NCCCN1CCOCC1)C(C(=O)c1ccccc1)n1ccccc1=O (configuration not stated) | – | – | – | – | – | –
Cc1cccc(Cn2c(NCC(C)O)nc3c2c(=O)n(C)c(=O)n3C)c1 (configuration not stated) | – | – | – | – | – | 39
COc1ccccc1NC(=O)CSc1nnc(COc2ccc(Cl)cc2)n1Cc1ccco1 | – | – | – | – | – | –
COC(=O)c1c(N)n(CCCN2CCOCC2)c2nc3ccccc3nc12 | – | – | – | · | – | ·
COn1c2c(c3c4nonc4ccc31)CCCC2 | – | – | – | · | – | ·
Cc1cc(C)cc(OCC(=O)N2N=C(C(F)(F)F)CC2(O)C(C)(C)C)c1 (configuration not stated) | · | – | – | · | 33.5 | ·
CCOC(=O)c1csc(Nc2nc3ccc(F)cc3s2)n1 | – | · | · | 88.1 | · | –
CCN(CC)c1ccc(NC(=O)c2c(OC)cccc2OC)c(C)c1 | – | – | – | – | – | –
COn1c(C)c(C(C)=O)c2c3nonc3ccc21 | – | – | – | – | 33 | –
CCN(CC)C(C)C(=O)NCC1(c2ccccc2)CCOCC1 (configuration not stated) | · | – | – | · | – | ·
Cc1ccc(CSc2nc3c(c(=O)[nH]c(=O)n3C)n2CCC(C)C)cc1 | – | – | – | – | – | –
CNc1ccc(Br)cc(C(=O)/C=C/c2cc(OC)ccc2OC)c1=O | · | – | – | · | 0.6 | ·
Cc1cc(C)c(C)c(S(=O)(=O)N2CCN(CC(=O)NC(=O)NCc3ccccc3)CC2)c1C | – | – | – | · | – | ·
CC(C)Cn1c(-c2ccc(Cl)cc2)cnc1SCC(=O)N1CCOCC1 | – | – | – | – | – | –
CCOC(=O)N1CCN(C(=O)CN(c2cccc(C(F)(F)F)c2)S(C)(=O)=O)CC1 | – | – | – | – | – | ·
COc1ccc(S(=O)(=O)N2CCOCC2)cc1C(=O)Nc1cc(C)on1 | – | – | – | – | – | –
Cc1ccc(Cn2c(-c3nonc3N)nc3ccccc32)cc1 | – | · | · | – | · | –
COc1cc(C(=O)N2CCCN(c3nc4cc(C)ccc4cc3C#N)CC2)cc(OC)c1OC | · | – | – | – | 9.8 | –
CCC(C)C(NC(=O)c1ccccc1NC(=O)c1ccc(OC)cc1)C(=O)NCc1ccco1 (configuration not stated) | – | – | – | – | – | –
COCc1nnc(NC(=O)c2ccc(S(=O)(=O)N(C)c3ccccc3)cc2)o1 | – | – | – | 87 | – | –
CCSC1=NC2(CCCCC2)Nc2sc3c(c21)CCCC3 | – | – | – | · | 2.2 | ·
CCn1c(SCC(=O)Nc2sc3c(c2C#N)CCCC3)nnc1-c1ccncc1 | · | – | – | · | 0.9 | ·
SMILES | E coli WT exp | Lung fibro prol | HUVEC prolif 384 | Ecoli tolC | H69AR growth 86K | Jurkat tox 60K
O=C(Nc1cccnc1)c1ccc(COc2ccccc2Br)o1 | – | – | 24 | – | – | –
CCN(CC)S(=O)(=O)c1ccc(-c2nnc(SCC(=O)N3CCOCC3)o2)cc1 | – | – | – | – | – | –
CCC(=O)N1c2ccc(S(=O)(=O)CCC(=O)NC3CCCC3)cc2CC1C (configuration not stated) | – | – | – | – | – | –
C/C(CC1CC2=C(CC1(C)C)C(C)(C)CCC2)=N\NC(N)=S (configuration not stated) | – | – | – | · | 23 | ·
CC(C)N(C(=O)CN1C(=O)NC2(CCCCCC2)C1=O)C(C)C | – | – | – | · | – | ·
COc1cccc(C(=O)c2sc(NC(C)C)nc2N)c1 | – | 43 | – | – | – | ·
Cc1nc(NC2=NCN(CCCN3CCOCC3)CN2)nc2c(C)cccc12 | – | 28 | – | – | 2.3 | –
CCC(=O)N1c2ccc(S(=O)(=O)CCC(=O)N3CCn4c3nc3ccccc34)cc2CC1C (configuration not stated) | – | 43.5 | – | – | 1.9 | –
Nn1c(SCC(=O)NC2CCCc3ccccc32)nnc1-c1cccs1 (configuration not stated) | – | – | – | – | – | –
CC(C)COC(=O)C1C(=O)CC(C)(O)C(C(=O)OCC(C)C)C1c1cccnc1 (configuration not stated) | – | – | – | – | 29 | –
